Measurements from ChEMBL document CHEMBL1806419, “18β-Glycyrrhetinic acid derivatives induced mitochondrial-mediated apoptosis through reactive oxygen species-mediated p53 activation in NTUB1 cells” (Bioorg Med Chem, 2011).
Activity calls are given as the source filed them. The calls are words filed in the database; no cut-off is given here.

Key:
[1] = Cell cycle arrest in human NTUB1 cells assessed as accumulation at subG1 phase after 24 hrs by propidium iodide staining based flow cytometric analysis; assay type: functional
How it was run: (§1)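 8×10^5 NTUB1 cells plated, treated 24 h (alongside 10 µM cisplatin, 1 mM NAC, 50 µM H2O2 controls); harvested by trypsinization, fixed overnight in ice-cold MeOH at −20 °C, stained with 50 µg/mL propidium iodide plus 50 µg/mL RNase A in PBS 30 min at room temperature; cell-cycle phase fractions and sub-G1 (apoptotic) DNA content by FACScan flow cytometry; three independent experiments.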

[2] = Induction of apoptosis in human NTUB1 cells assessed as increase in JC-1 probe monomers at 50 uM after 24 hrs by flow cytometric analysis; assay type: functional
How it was run: (§2)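 NTUB1 cells (3×10^5) treated with 10, 25 or 50 µM (10 µM CCCP control), then loaded with 1 µM JC-1 in medium 30 min; washed in PBS, trypsinized, resuspended in PBS/2% BSA; green monomer (R2) and red aggregate (R1) fluorescence by flow cytometry, aggregate/monomer ratio representing membrane potential.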

[3] = Cell cycle arrest in human NTUB1 cells assessed as accumulation at S phase at 25 uM after 24 hrs by propidium iodide staining based flow cytometric analysis (reference value: 20.37%); assay type: functional; how it was run: as §1
[4] = Cell cycle arrest in human NTUB1 cells assessed as accumulation at S phase at 50 uM after 24 hrs by propidium iodide staining based flow cytometric analysis (reference value: 20.37%); assay type: functional; how it was run: as §1
[5] = Cell cycle arrest in human NTUB1 cells assessed as accumulation at G1 phase at 75 uM after 24 hrs by propidium iodide staining based flow cytometric analysis (reference value: 50.64%); assay type: functional; how it was run: as §1
[6] = target: Cellular tumor antigen p53 (Homo sapiens) (UniProt P04637); experiment: Increase in p53 phosphorylation in human NTUB1 cells after 24 hrs by Western blot analysis; assay type: cell-based
How it was run: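 NTUB1 cells exposed 24 h to 0–50 µM (10 µM cisplatin comparator), or to 50 µM with or without 1 mM NAC; lysed in boiled sample buffer, SDS–PAGE, nitrocellulose semi-dry transfer, milk-blocked in TBST, primary antibodies (p-p53 Ser15, p53 DO1, β-actin) overnight at 4 °C, secondary 1 h, ECL detection; triplicate experiments.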

NTUB1 = experiment: Induction of apoptosis in human NTUB1 cells assessed as activation of caspase 3 at 10 to 50 uM by Western blot analysis; assay type: functional, cell-based
[7] = Induction of apoptosis in human NTUB1 cells assessed as decrease in JC-1 aggregation at 50 uM after 24 hrs by flow cytometric analysis; assay type: functional; set-up: scale not given: the % may be the effect or the level left; how it was run: as §2
[8] = Increase in ROS generation in human NTUB1 cells at 25 uM after 24 hrs by H2DCFDA staining based flow cytometeric analysis relative to control; assay type: functional
How it was run: (§3)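 NTUB1 cells (3×10^5 per 6 cm dish) treated 24 h (20 µM cisplatin and 1 mM NAC controls; medium-only control); 10 µM H2DCFDA added 30 min before harvest; trypsinized, PBS-washed, DCF green fluorescence (525 nm band pass, region M1) measured immediately by flow cytometry; percent change vs control; mean ± SD, n = 3.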

PC-3 = experiment: Cytotoxicity against human PC3 cells after 72 hrs by MTT assay; assay type: functional, cell-based
How it was run: (§4)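 Cells seeded 1800/well in 96-well plates, preincubated overnight at 37 °C, then exposed to graded concentrations for 72 h at 37 °C (NTUB1, PC3 in RPMI 1640; SV-HUC1 in F12; 10% FBS, 5% CO2). MTT (2 mg/mL) added 3 h, formazan dissolved in DMSO, absorbance 540 nm; viability as percent of control; IC50 by median-effect analysis, mean ± SD.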

[9] = Increase in ROS generation in human NTUB1 cells at 10 uM after 24 hrs by H2DCFDA staining based flow cytometeric analysis relative to control; assay type: functional; how it was run: as §3
[10] = Induction of apoptosis in human NTUB1 cells assessed as increase in JC-1 probe monomers at 10 uM after 24 hrs by flow cytometric analysis; assay type: functional
How it was run: (§5)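 NTUB1 bladder carcinoma cells (3 × 10^5) in RPMI 1640 with 10% FBS at 37 °C, 5% CO2, exposed to test agent (10, 25 or 50 µM) with 10 µM CCCP as positive control. Stained 30 min with 1 µM JC-1 in medium, washed, trypsinised, resuspended in PBS/2% BSA. Flow cytometry read green monomer and red aggregate fluorescence; the aggregate/monomer ratio represents membrane potential.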

[11] = Induction of apoptosis in human NTUB1 cells assessed as increase in JC-1 probe monomers at 25 uM after 24 hrs by flow cytometric analysis; assay type: functional; how it was run: as §2
[12] = Cell cycle arrest in human NTUB1 cells assessed as accumulation at G1 phase at 50 uM after 24 hrs by propidium iodide staining based flow cytometric analysis (reference value: 50.64%); assay type: functional; how it was run: as §1
[13] = Cell cycle arrest in human NTUB1 cells assessed as accumulation at subG1 phase at 50 uM after 24 hrs by propidium iodide staining based flow cytometric analysis (reference value: 6.68%); assay type: functional; how it was run: as §1
[14] = Cell cycle arrest in human NTUB1 cells assessed as accumulation at subG1 phase at 75 uM after 24 hrs by propidium iodide staining based flow cytometric analysis (reference value: 6.68%); assay type: functional; how it was run: as §1
[15] = Cytotoxicity against human NTUB1 cells after 72 hrs by MTT assay; assay type: functional, cell-based; conditions: NTUB1, 72 h; how it was run: as §4
[16] = Induction of apoptosis in human NTUB1 cells assessed as decrease in JC-1 aggregation at 10 uM after 24 hrs by flow cytometric analysis; assay type: functional; set-up: scale not given: the % may be the effect or the level left; how it was run: as §5
[17] = Cell cycle arrest in human NTUB1 cells assessed as accumulation at G2/M phase at 75 uM after 24 hrs by propidium iodide staining based flow cytometric analysis (reference value: 20.37%); assay type: functional; how it was run: as §1
[18] = Cell cycle arrest in human NTUB1 cells assessed as accumulation at S phase at 75 uM after 24 hrs by propidium iodide staining based flow cytometric analysis (reference value: 20.37%); assay type: functional; how it was run: as §1
[19] = Cell cycle arrest in human NTUB1 cells assessed as accumulation at G1 phase at 25 uM after 24 hrs by propidium iodide staining based flow cytometric analysis (reference value: 50.64%); assay type: functional; how it was run: as §1
[20] = Cell cycle arrest in human NTUB1 cells assessed as accumulation at G2/M phase at 25 uM after 24 hrs by propidium iodide staining based flow cytometric analysis (reference value: 20.37%); assay type: functional; how it was run: as §1
[21] = Cell cycle arrest in human NTUB1 cells assessed as accumulation at G2/M phase at 50 uM after 24 hrs by propidium iodide staining based flow cytometric analysis (reference value: 20.37%); assay type: functional; how it was run: as §1
[22] = Induction of apoptosis in human NTUB1 cells assessed as decrease in JC-1 aggregation at 25 uM after 24 hrs by flow cytometric analysis; assay type: functional; set-up: scale not given: the % may be the effect or the level left; how it was run: as §2
[23] = Cell cycle arrest in human NTUB1 cells assessed as accumulation at subG1 phase at 25 uM after 24 hrs by propidium iodide staining based flow cytometric analysis (reference value: 6.68%); assay type: functional; how it was run: as §1
[24] = Cytotoxicity against immortalized human SV-HUC1 cells after 72 hrs by MTT assay; assay type: cell-based; conditions: sv-huc1, 72 h; how it was run: as §4

Sequence of Cellular tumor antigen p53 (Homo sapiens) (P04637 whole entry, looked up): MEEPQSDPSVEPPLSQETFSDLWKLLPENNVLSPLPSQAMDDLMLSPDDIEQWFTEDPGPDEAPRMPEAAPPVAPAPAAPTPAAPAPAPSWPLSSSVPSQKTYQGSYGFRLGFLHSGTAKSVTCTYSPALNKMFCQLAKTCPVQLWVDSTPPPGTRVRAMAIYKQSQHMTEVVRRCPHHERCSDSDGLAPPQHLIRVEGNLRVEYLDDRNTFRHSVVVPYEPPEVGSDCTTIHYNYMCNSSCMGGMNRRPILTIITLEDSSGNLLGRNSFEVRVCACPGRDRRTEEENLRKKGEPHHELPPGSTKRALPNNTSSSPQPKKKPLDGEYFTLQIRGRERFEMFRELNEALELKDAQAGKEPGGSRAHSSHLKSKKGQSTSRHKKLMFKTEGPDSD

For `C=C(C)[C@@H]1CC[C@]2(C)[C@H](C(=O)C=C3[C@@H]4C[C@@](C)(C(=O)NC(C)C)CC[C@]4(C)CC[C@]32C)[C@@]1(C)CCC(=O)NC(C)C`, the Activity [1] was “Dose-dependent effect”, the Activity [2] was 55.65% and the Activity [3] was 12.7%. For the same molecule, the Activity [4] was 3.15%, the Activity [5] was 14.7% and the Activity [6] was “Dose-dependent effect”. For the same molecule, the Activity (NTUB1) was “inactive”, the Activity [7] was 44.07% and the Activity [8] was 85.6%. For the same molecule, the Activity (PC-3) was “Active”, the Activity [9] was 66.1% and the Activity [10] was 94.14%. The Activity [11] was 87.17%, the Activity [12] was 35.7% and the Activity [13] was 55.7%. The Activity [14] was 78.4%, the IC50 [15] was 4.76 µM and the Activity [16] was 5.45%. It also gave an Activity [17] of 4%, an Activity [18] of 2.79% and an Activity [19] of 49.5%. It also gave an Activity [20] of 12.7%, an Activity [21] of 5.22% and an Activity [22] of 12.65%. The Activity [23] was 20.4% and the Activity [24] was “Non-toxic”.
